The record followed here is ChEMBL document CHEMBL4004844, “Structure-based design, synthesis and antitumoral evaluation of enulosides” (Eur J Med Chem, 2017).

Structures are written as SMILES.

Series [1] deals with HL-60. Briefly: Growth inhibition of human HL60 cells after 72 hrs by MTT assay. The series is classed as functional, cell-based. As to conditions: HL-60, 72 h. On the technique in general: Tetrazolium assays rely on reduction of a dye to a coloured formazan, in cell work by metabolically active cells.
Series [2] relates to MCF7. Briefly: Growth inhibition of human MCF7 cells after 72 hrs by MTT assay. The series is classed as functional, cell-based. The following applies: MCF7, 72 h. The method, boiled down:
(§1)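 Cells kept in RPMI 1640 or DMEM with 10% FBS, 2 mM glutamine, penicillin/streptomycin, at 37 °C and 5% CO2. Seeded at 10⁵ cells/mL (adherent NCI-H292, MCF-7, HEP-2) or 3 × 10⁵ cells/mL (HL-60). Compounds at 0.1–25 in 0.1% DMSO for 72 h, with DMSO controls. MTT read at 595 nm. IC50 with 95% CI from nonlinear regression, two experiments.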

Series [3] relates to NCI-H292. Briefly: Growth inhibition of human NCI-H292 cells after 72 hrs by MTT assay. The series is classed as functional, cell-based. The following applies: NCI-H292, 72 h. In a few lines: as §1
Series [4] concerns HEp-2. The experiment in a line: Growth inhibition of human Hep2 cells after 72 hrs by MTT assay. Type of series: functional, cell-based. The following applies: HEp-2, 72 h. In a few lines:
as §1

Series [5] is described as follows: Solubility in water. The series is classed as physicochemical. As to conditions: buffer.
Series [6] deals with NCI-H292. Briefly: Growth inhibition of human NCI-H292 cells at 25 ug/ml after 72 hrs by MTT assay relative to control. Type of series: functional. The following applies: NCI-H292, 72 h, read-out: GI. In a few lines:
(§2)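 Preliminary single-concentration screen at 25 by MTT reduction. Cells seeded at 10⁵ cells/mL (adherent) or 3 × 10⁵ cells/mL (HL-60), exposed for 72 h in 0.1% DMSO. Percent growth inhibition relative to DMSO-treated controls, from absorbance at 595 nm.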

Series [7] concerns MCF7. Briefly: Growth inhibition of human MCF7 cells at 25 ug/ml after 72 hrs by MTT assay relative to control. The series is classed as functional. As to conditions: MCF7, 72 h, read-out: GI. The method, boiled down:
as §2

For series [8], the system named is HL-60. The experiment in a line: Growth inhibition of human HL60 cells at 25 ug/ml after 72 hrs by MTT assay relative to control. The series is classed as functional. The following applies: HL-60, 72 h, read-out: GI. In a few lines: as §2
Series [9] has as its system HEp-2. The experiment in a line: Growth inhibition of human Hep2 cells at 25 ug/ml after 72 hrs by MTT assay relative to control. As to conditions: HEp-2, 72 h, read-out: GI. The series is classed as functional. The method, boiled down: as §2

A word on the IC50: it is the midpoint of a concentration-inhibition curve. Read a high IC50 as lower potency.

Consider `CCCO[C@@H]1C=CC(=O)[C@@H](CO)O1`, for which the IC50 in the series with HL-60 [1] stood at 10.7 µM; with MCF7 [2], 18.3 µM; in the series on NCI-H292 [3] it was 15.6 µM; with HEp-2 [4] it was 13.4 µM.

In the case of `CC(C)O[C@@H]1C=CC(=O)[C@@H](CO)O1`, the IC50 with HL-60 [1] came to 9.7 µM; in the series with MCF7 [2] it was 36 µM; with NCI-H292 [3], 24.2 µM; with HEp-2 [4] it was 34.9 µM.

In the case of `COCCOCCOCCO[C@@H]1C=CC(=O)[C@@H](CO)O1`, the results for the IC50 in the series with HL-60 [1], with NCI-H292 [3] and with HEp-2 [4] were 7.9 µM, 35.5 µM and 32.1 µM, respectively. The solubility result in series [5] is “Soluble”.

Consider `C#CCCO[C@@H]1C=CC(=O)[C@@H](CO)O1`, for which the IC50 in the series with HL-60 [1] came to 2.5 µM; in the series with NCI-H292 [3], 12.7 µM; in the series on HEp-2 [4] it was 7.1 µM.

`C#CCO[C@@H]1C=CC(=O)[C@@H](CO)O1`: the IC50 was found to be 9.3 µM with HL-60 [1], 10.4 µM with MCF7 [2], 6.6 µM in the series on NCI-H292 [3] and 15.4 µM in the series with HEp-2 [4].

With `O=C1C=C[C@@H](OC2CCCC2)O[C@@H]1CO`, the IC50 was 4.2 µM in the series on HL-60 [1], 20.7 µM in the series with MCF7 [2], 19.8 µM in the series on NCI-H292 [3] and 8 µM in the series on HEp-2 [4].

On to `C=CCO[C@@H]1C=CC(=O)[C@@H](CO)O1`, for which the IC50 came out at 4.9 µM in the series on HL-60 [1], 16.3 µM in the series with MCF7 [2], 10.3 µM with NCI-H292 [3] and 26.1 µM in the series on HEp-2 [4].

As to `CCO[C@@H]1C=CC(=O)[C@@H](CO)O1`, the inhibition of growth at 25 µg/mL with NCI-H292 [6] was found to be 100%; with MCF7 [7], 97.2%; in the series on HL-60 [8] it was 100%; in the series on HEp-2 [9], 100%. Also, the IC50 turned out to be 3.5 µM in the series with HL-60 [1], 18 µM with NCI-H292 [3] and 5.8 µM with HEp-2 [4].

As to `O=C1C=C[C@@H](OC2CCCCC2)O[C@@H]1CO`, the IC50 came to 13.3 µM in the series with HL-60 [1], 11 µM in the series with MCF7 [2], 2.6 µM in the series on NCI-H292 [3] and 7.5 µM in the series with HEp-2 [4].

In the case of `COc1cccc2c1C(=O)c1c(O)c3c(c(O)c1C2=O)C[C@@](O)(C(=O)CO)C[C@@H]3O[C@H]1C[C@H](N)[C@H](O)[C@H](C)O1` [DOXORUBICIN], the figures for the IC50 in the series on MCF7 [2], in the series on NCI-H292 [3] and in the series with HEp-2 [4] were 0.6 µM, 0.6 µM and 1.3 µM, respectively.

On to `O=C1C=C[C@@H](OCc2ccccc2)O[C@@H]1CO`, for which the IC50 with HL-60 [1] came to 27.3 µM; in the series with MCF7 [2] it was 11.1 µM; in the series with NCI-H292 [3] it was 3.8 µM; in the series on HEp-2 [4], 8.5 µM.

Take `CCO[C@@H]1C=C[C@H](OC(C)=O)[C@@H](COC(C)=O)O1`: the inhibition of growth at 25 µg/mL with NCI-H292 [6] amounted to 2.1%; with MCF7 [7], 5.1%; in the series on HL-60 [8], 12.3%; in the series with HEp-2 [9], 9.3%.

On to `CCO[C@@H]1C=C[C@H](O)[C@@H](CO)O1`, for which the inhibition of growth at 25 µg/mL is 17.4% in the series with NCI-H292 [6], 20.4% with MCF7 [7], 31.4% in the series with HL-60 [8] and 12.5% in the series on HEp-2 [9].
